Compounds with a hit are over-represented: about 2.3% of the library has one in this group of screens.
Rpn11 block = blocks the human proteasome subunit Rpn11 | 360,000 tested, 0.59% active | calls only at 20 µM | AID 588493 | human 26S proteasome, Ub4-pepOG fluorescence polarization; 20S core pre-blocked with epoxomicin | O00487;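 active = inhibition at 20 µM, scaled to each plate's controls, above about 33%, limit read from the data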
CSN deneddyl inh = CSN deneddylation inhibition; Q92905; 360,000 tested, 0.38% active; inhibition, % at 12.5 µM; Purified CSN, SCF-Nedd8-OG deneddylation, fluorescence polarization;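 active = pattern-corrected inhibition above about 35%, with an unprinted fluorescence ratio check between 0.5 and 1.5, limit read from the data, passing the limit was not always enough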;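 also: 0% = enzyme with substrate and 100% = substrate without enzyme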
Target sequence (Q92905 whole entry, looked up, one chain of several): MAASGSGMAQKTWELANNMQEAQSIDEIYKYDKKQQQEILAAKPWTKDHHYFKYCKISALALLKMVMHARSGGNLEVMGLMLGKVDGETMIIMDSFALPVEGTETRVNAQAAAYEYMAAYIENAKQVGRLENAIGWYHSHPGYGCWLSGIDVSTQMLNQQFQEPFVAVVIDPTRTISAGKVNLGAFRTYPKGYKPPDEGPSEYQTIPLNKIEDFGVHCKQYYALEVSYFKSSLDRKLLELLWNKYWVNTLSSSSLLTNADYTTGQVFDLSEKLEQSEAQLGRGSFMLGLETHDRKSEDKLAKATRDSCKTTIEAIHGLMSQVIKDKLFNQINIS
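Test system: Human Csn5 produced in HEK293T cells | Compound: 12.5 µM single point | Times: 90 min, room temperature | Signal: Fluorescence polarization readout | Read-out basis: % inhibition of substrate cleavage by Csn5 | Controls: no-enzyme wells high, enzyme-with-substrate wells low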
CRFBP-R2 block = blocks CRF-induced signaling of the CRF-BP/CRF-R2 complex; 350,000 tested, 0.59% active; HEK293 CRF-R2/CRF-BP, CRF-induced calcium fluorescence; inhibition, % at 11.8 µM; AID 588475;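 active = inhibition of the ligand-induced calcium signal above about 50% at the single tested concentration, limit read from the data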
CRFBP-R2 agonist = CRF-BP/CRF-R2 complex agonism. AID 588473. 350,000 tested, 0.46% active. HEK293 CRF-R2/CRF-BP, calcium dye fluorescence (FLIPR); percent of saturating CRF peptide response. activation, % at 13.2 µM;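 active = activation of at least 50%, plus an integration ratio under a set limit after plate pattern correction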;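 also: plate controls were neutral control wells without compound for no effect and CRF at EC100 for full effect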
HNF4A DNA FP = change in binding of human HNF4 alpha to DNA; 360,000 tested, 0.3% active; HNF4a-FITC DNA binding, fluorescence polarization, 1 h; activity change, % at 10 µM; in the data active = activity change above about 30%, passing the limit was not always enough
TPT1 inh = blocks Candida albicans tRNA 2'-phosphotransferase; AID 1962; recombinant caTPT1, FP RNA substrate dephosphorylation; inhibition, % at 5 µM; 300,000 tested, 0.81% active;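 active = inhibition above the mean of all tested compounds plus 3 SD, set per screening campaign, cut at about 24% in these data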;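 also: plate controls were DMSO alone for no effect and ferristatin control at 100 nM for full effect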
The depositor's hits bear a star; i = inactive; nt = not tested or not shown; + = active, no number.

SMILES	Rpn11 block	CSN deneddyl inh	CRFBP-R2 block	CRFBP-R2 agonist	HNF4A DNA FP	TPT1 inh
Cn1cccc1Cc1nnc(SCC(=O)N2CCN(c3ccccc3)CC2)n1-c1ccc(F)cc1	i	1	52*	-2	1	0
COc1cc(/C=N/Nc2nc3ccccc3s2)cc([N+](=O)[O-])c1O	i	-6	26	-1	1	-5
COc1cccc2ccc(CC(O)(c3ccccc3)c3ccccc3)nc12	i	1	58*	4	1	nt
N#Cc1ccsc1NC(=O)c1cnccn1	i	3	-1	1	4	-3
Cc1ccccc1NC(=O)Cn1nnc(C(=O)NCc2ccco2)c1N	i	-1	14	-1	3	-2
CC1=NOC(=O)/C1=C\c1ccc(-c2ccccc2Br)o1	i	34	-32	51*	3	nt
Cn1nc([N+](=O)[O-])nc1Oc1ccc(C(C)(C)C)cc1	i	-1	76*	-3	1	2
Cc1cccc(NC(=O)c2cccc(N3C(=O)C4C5C=CC(C6CC56)C4C3=O)c2)c1 (stereo not given)	i	2	-24	0	0	0
COCC(C)n1c(SCC(=O)Nc2sccc2C(N)=O)nc2ccccc2c1=O (stereo not given)	i	7	-2	0	4	nt
COc1ccc(CNC(=O)CCC(=O)c2ccc(F)cc2)cc1OC	i	66*	-18	1	1	nt
COc1ccccc1-[n+]1c(C)cc(/C=C2\Sc3ccccc3N2C)cc1C	nt	22	-169	175*	55*	123*
COc1ccc(-c2cnc3c(NC(C)=O)cc(-c4ccccc4CN(C)C)cn23)cc1OC	i	-4	nt	nt	-2	nt
Cc1ccccc1S(=O)(=O)c1c(C)cc(-c2ccccc2)[nH]c1=O	i	5	11	-1	3	3
O=c1oc(/C=C/c2ccccc2)nc2sc3c(c12)CCC3	nt	4	5	3	47*	2
Cc1ccc2c(c1)C(C)CC(C)(C)N2C(=O)CN1CCN(C)CC1 (stereo not given)	i	3	68*	-3	0	3
O=C(Cc1nc2ccccc2[nH]c1=O)c1ccccc1	i	-3	-56	30	38*	nt
CC(C)(C)CNC(=O)c1cccc2c1C(=O)c1ccc(N3CCCC3)cc1S2(=O)=O	nt	42*	44	22	88	nt
O=C(COC(=O)CC1c2ccccc2CCN1S(=O)(=O)c1ccc(F)cc1)Nc1ccccc1 (stereo not given)	i	-8	57*	7	0	-8
COC(=O)c1ccc(NC(=O)CCc2c(C)nc3ncnn3c2C)cc1	i	3	5	6	3	0
CCOc1cccc(CN2CCCC(CNC(=O)c3cccc(OC)c3OC)C2)c1 (stereo not given)	i	-4	-7	-1	0	0
COc1ccc(NC(=O)CCCCC(=O)Nc2ccc(OC)cc2OC)c(OC)c1	i	0	59*	2	0	0
CN(C)c1ccc(/C=C/c2ccc3c4ccccc4ccc3[n+]2-c2ccccc2)cc1	i	57*	19	0	28	nt
CN1/C(=C\C(=O)c2ccco2)C(C)(C)c2ccccc21	nt	34	-40	18	42*	1
O=C(O)C1CC(=O)N(CCOc2ccccc2)C1 (stereo not given)	i	-3	63*	8	1	0
C=CCn1c(SCC(=O)NCc2ccc3c(c2)OCO3)nnc1-c1cccnc1	i	-11	1	-1	-2	-1
SMILES	Rpn11 block	CSN deneddyl inh	CRFBP-R2 block	CRFBP-R2 agonist	HNF4A DNA FP	TPT1 inh
CCn1c(=O)c(C(=O)CN2CCCc3ccccc32)c(N)n(Cc2ccccc2)c1=O	nt	48*	1	1	88	14
CCn1c(O)c(/C=N/NC(=O)c2ccncc2)c(=O)n(CC)c1=S	nt	131	-11	11	78*	nt
Cc1ccc(C(C)(C)C)cc1S(=O)(=O)Nc1nc2ccccc2nc1Cl	i	7	64*	12	0	4
CCn1ccnc1CN1CCN(CC=C(C)C)C(CCO)C1 (stereo not given)	i	2	-16	-1	1	1
COc1ccc(CCn2c(C)cc(C(=O)COC(=O)c3ccc(NC(=O)CC#N)cc3)c2C)cc1	nt	22	-3	0	24	18
COc1ccc(C(CC(=O)Nc2ccc(F)cc2)c2ccccc2)cc1 (stereo not given)	i	-4	52*	5	-2	-3
COc1ccc(NC(=O)CSc2nnc(N)s2)c([N+](=O)[O-])c1	i	-7	65*	0	2	0
CCn1c(SCC(=O)c2ccccc2)nnc1-c1cccnc1	i	3	-2	-2	36*	2
CC(C)(C)NC(=O)Cn1c(=O)oc2ccc(Cl)cc21	i	-4	9	-1	-1	0
CC(=O)c1cn(N2CCCCC2)c(=O)[nH]c1=O	i	-3	4	1	0	2
O=C(N/N=C/c1ccc2c(c1)OCO2)c1cc2ccccc2o1	i	6	19	4	0	3
Cc1ccnc(NC(=O)C2CCN(S(=O)(=O)c3ccc4ccccc4c3)CC2)c1	i	2	21	0	4	0
Nc1nn2c(-c3ccccc3)cc(=O)[nH]c2c1N=Nc1ccc(Br)cc1	i	3	73*	-1	0	nt
COC(=O)CSc1cc([N+](=O)[O-])ccc1NC(=O)OC	i	-3	1	0	0	0
COc1ccc(C(=O)NCC(=O)OCn2nnc3ccccc3c2=O)cc1OC	nt	nt	nt	nt	nt	-2
CSC1=N/C(=C\c2ccc(C)cc2)C(=O)S1	i	0	46	-3	-3	-3
Cn1ncc(C#N)c1NC(=O)C1CC(c2ccc(Cl)cc2)=NO1 (stereo not given)	i	4	-3	-2	2	1
CCS(=O)(=O)c1ccc(N=Nc2ccc(O)c3ncccc23)c(OC)c1	+	-4	27	-3	4	nt
NC(=O)C1CCN(CC(=O)Nc2nccs2)CC1	i	4	0	-2	2	0
COc1ccc(C2CC(c3ccc(Br)cc3)=NN2C(=O)CCC(=O)O)cc1OC (stereo not given)	i	2	56*	0	0	-2
C[C@H]1O[C@@H](O[C@H]2CC[C@@]3(C)C(CC[C@]4(C)C3C=C[C@]35OC[C@@]6(CCC(C)(C)C[C@H]63)[C@@H](O)C[C@]54C)[C@]2(C)CO)[C@H](O)[C@@H](O[C@@H]2O[C@H](CO)[C@@H](O)[C@H](O)[C@H]2O)[C@H]1O (stereo not given in full)	i	-1	-46	87*	-3	nt
Cc1cc(-c2csc(NC(=O)c3ccc(C#N)cc3)n2)c(C)n1Cc1ccco1	i	41*	20	8	6	9
O=C(CSc1ccccc1)N(c1ccc(Br)cc1)c1nccs1	i	2	50*	0	0	-1

Screening data (PubChem BioAssay)
